# T cruzi repl – inhibitors of intracellular T. cruzi growth, primary screen, luminescence, NIH3T3 host cells; T. cruzi beta-gal in NIH3T3, 90 h; inhibition, % (test concentration not listed); 300,000 compounds, 1.4% hits;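 active = mean inhibition across valid replicates above about 55%, limit read from the data; inconclusive = mean below that limit but half or more replicates reach it; inactive = mean below it, under half of replicates reach it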;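 note: signal also drops with host cell toxicity which is not excluded here; higher percent means less beta-gal luminescence so fewer parasites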
#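 Incubation – ≥90 h infection period, 3 h prior cell attachment · System – NIH/3T3 fibroblasts plus reporter T. cruzi · Doses – compound pinned at 50 nL/well, DMSO · Read-out basis – percent inhibition of parasite-derived β-gal signal · Signal – luminescent β-galactosidase signal after 60 min lysis · Also added – 5000 T. cruzi trypomastigotes/well · Medium – Low-serum DMEM with 2% FBS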
# CHOP inhibitor – inhibitors of CHOP promoter induction, primary screen, cell-based, unfolded protein response, luciferase reporter; CHO-K1 CHOP-promoter luciferase, tunicamycin-induced, 15-18 h; inhibition, % at 10 µM; 220,000 compounds, 3.8% hits; AID 2732, 2010;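 active = compounds that reduced the stress-induced luciferase reporter signal by more than about 70% of percent inhibition, limit read from the data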
# CSC inhib – cancer stem cell viability inhibitors, primary screen, luminescence. cancer stem cell-like cells viability. inhibition, % at 7.5 µM. 300,000 compounds, 1.1% hits; in the data active = inhibition above about 75%; inconclusive = no clear call, values can overlap the other calls; tested in HMLE shEcad cells
# GRIN3A LBD mod – binders of NR3A ligand-binding domain, primary screen, biophysical, differential scanning fluorimetry, uHTS | Tm shift relative to glycine control, % at 25 µM | Glutamate receptor ionotropic, NMDA 3A (GRIN3A) ligand-binding domain | AID 1259313, 2017 | 340,000 compounds, 2.5% hits | NR3A LBD differential scanning fluorimetry, Tm shift; 0% = protein alone, 100% = glycine-bound protein;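 active = melting temperature shift of at least 10% of the positive control shift, at one fixed dose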
# PREPL inhibitor – PREPL enzyme inhibitors, primary screen, biochemical, fluorescence polarization. AID 2751, 2010. 320,000 compounds, 0.68% hits. Prolyl endopeptidase-like (Homo sapiens), Q4J6C6. recombinant PREPL, fluorescence polarization activity-based probe. inhibition, % at 5.96 µM; in the data active = inhibition above about 43%
# Target sequence (Q4J6C6 whole entry, looked up): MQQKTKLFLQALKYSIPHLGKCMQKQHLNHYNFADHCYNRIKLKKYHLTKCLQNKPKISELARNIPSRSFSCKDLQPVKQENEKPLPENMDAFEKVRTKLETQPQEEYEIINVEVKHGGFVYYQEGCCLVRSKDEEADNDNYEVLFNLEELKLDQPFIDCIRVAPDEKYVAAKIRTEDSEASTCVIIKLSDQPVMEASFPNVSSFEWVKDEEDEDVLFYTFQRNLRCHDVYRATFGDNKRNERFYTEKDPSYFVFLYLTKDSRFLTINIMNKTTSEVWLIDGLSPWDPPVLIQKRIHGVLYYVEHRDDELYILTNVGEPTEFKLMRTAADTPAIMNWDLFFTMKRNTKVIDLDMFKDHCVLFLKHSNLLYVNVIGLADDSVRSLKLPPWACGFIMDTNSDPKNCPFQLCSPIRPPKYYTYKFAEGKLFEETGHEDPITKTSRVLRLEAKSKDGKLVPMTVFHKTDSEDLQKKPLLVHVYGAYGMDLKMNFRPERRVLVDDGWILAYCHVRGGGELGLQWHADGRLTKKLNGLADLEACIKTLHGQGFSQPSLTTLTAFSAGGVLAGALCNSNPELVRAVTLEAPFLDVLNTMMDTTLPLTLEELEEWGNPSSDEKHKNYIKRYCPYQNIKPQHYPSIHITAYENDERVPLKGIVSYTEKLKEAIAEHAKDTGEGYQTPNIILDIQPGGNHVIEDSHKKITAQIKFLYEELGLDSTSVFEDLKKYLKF
# Beta cell apopt – inhibitors of cytokine-induced beta cell apoptosis, primary screen, luminescence. protection from apoptosis, % (test concentration not listed). INS-1E cytokine-induced death, ATP luminescence, 48 h; percent of positive-control rescue, neutral wells zero. AID 435005, 2010. 300,000 compounds, 0.8% hits;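 active = Every replicate reaches about 75%, or at least half do and their mean reaches it too, limit read from the data; inconclusive = At least half of replicates reach the limit but their mean does not; inactive = Under half of replicates reach the limit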;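 note: higher means more ATP so stronger rescue from cytokine killing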
# CHOP confirm – retest of CHOP induction inhibitors, confirmation, cell-based | shares compounds with CHOP inhibitor | CHO-CHOP promoter luciferase reporter, tunicamycin-induced, luminescence | inhibition, % at 10 µM | 2,100 compounds, 45% hits;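 active = mean of three repeat readings of reporter signal inhibition above a set limit, cut at about 70% in these data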
# A number is an active result; 0 = inactive; ? = inconclusive; - = no result given. Sampled rows, rich in hits. Any-hit rate of the full collection: about 6.7%.
SMILES,T cruzi repl,CHOP inhibitor,CSC inhib,GRIN3A LBD mod,PREPL inhibitor,Beta cell apopt,CHOP confirm
Cc1nc(Nc2cc(F)ccc2C)c2nnn(Cc3ccccc3)c2n1,0,-,0,0,0,0,-
CCN(C(=O)c1cc2c(=O)[nH]c3ccc(C)cc3c2s1)c1cccc(C)c1,56,98,0,0,0,0,0
COC(=O)c1sc(-c2ccc(C(C)(C)C)cc2)cc1NC(=O)c1ccccc1C(=O)O,0,106,0,0,0,0,116
CC1(C)CC(=O)C(=Cc2cn(-c3ccccc3)nc2-c2ccc(Cl)cc2)C(=O)C1,0,104.7,0,0,0,0,0
O=C(OC(C(=O)Nc1cccc(C(F)(F)F)c1)c1ccccc1)C1CCCCC1 (centres undefined),-,107,0,14,0,0,0
C=C1C(=O)O[C@@H]2[C@H]1[C@@H](OC(=O)/C(C)=C/C)C/C(C)=C\C(=O)/C=C(\C)[C@@H]2O,0,107,0,0,0,0,0
CCC(=NCCc1c(C)[nH]c2ccccc12)C1=C(O)CC(c2ccccc2)CC1=O (centres undefined),0,0,0,16,0,0,-
O=C(Cc1ccc(Cl)c(Cl)c1)Nc1ccc2[nH]c(=O)[nH]c2c1,0,98,0,0,0,0,0
N#C/C(=C\c1ccc([N+](=O)[O-])o1)C(=O)Nc1ccc(F)cc1,0,108.0,0,0,0,0,106.3
Cc1ccc(N2C(=O)N(CC(=O)Nc3ccc(C)cc3Cl)C(=O)C2C)cc1 (centres undefined),0,-,-,0,0,0,-
NS(=O)(=O)c1ccc(N/N=C/c2ccncc2)cc1,0,-,0,0,0,0,-
CCOC(=O)c1ccccc1NC(=O)C1CC(=O)N(C2CCCC2)C1 (centres undefined),-,-,-,0,-,-,-
CC(=O)c1cccc(OC(=O)c2ccc3c(=O)n4c(nc3c2)CCC4)c1,0,-,0,0,0,0,-
Cc1ccsc1C(=O)N(C)C1CCS(=O)(=O)C1 (centres undefined),-,-,-,0,0,0,-
O=C(COC(=O)Cc1c(Cl)cccc1Cl)Nc1ccc(OC(F)(F)F)cc1,0,109,0,0,0,0,86
O=C1c2ccccc2C(=O)C1c1ccc(Cl)cc1,0,-,0,0,0,0,-
Cc1ccc(C(=O)OCC(=O)Nc2nc(-c3ccccc3)cs2)cc1NC(=O)c1ccco1,0,0,0,0,0,0,-
Cc1nc(SCc2cccnc2)[nH]c(=O)c1C,0,-,0,0,0,0,-
NNC(=O)c1ccc(CSc2n[nH]c(=O)[nH]c2=O)cc1,0,0,0,0,0,0,-
CCCc1c(C)[nH]c2ccc(C(=O)O)cc2c1=S,0,0,-,0,-,-,-
CCOc1ccc(/C=N/N2C(=O)C(CC(=O)Nc3ccc(F)cc3F)SC2=NC)cc1OC (centres undefined),0,106,0,0,0,0,0
COc1ccc(-c2nc(NC(=O)Cn3ccc(C(F)(F)F)n3)sc2C)cc1,0,103,0,0,0,0,74
CC(C)CN(C(=O)COC(=O)Cc1c[nH]c2ccccc12)c1c(N)n(Cc2ccccc2)c(=O)[nH]c1=O,0,-,0,0,0,0,-
CCOC(=O)c1ccc(N2C(=O)CC(N3CCC(Nc4ccc(F)cc4)CC3)C2=O)cc1 (centres undefined),0,84,0,0,0,0,-
CN1/C(=C/C(=O)c2nc(S(C)(=O)=O)ncc2Cl)C(C)(C)c2ccccc21,0,-,111,0,0,0,117
SMILES,T cruzi repl,CHOP inhibitor,CSC inhib,GRIN3A LBD mod,PREPL inhibitor,Beta cell apopt,CHOP confirm
O=C(N/N=C/c1cn(-c2ccccc2)nc1-c1ccccc1)c1ccco1,0,0,0,0,0,0,-
CC(C)(C)OC(=O)NCCc1nnc(S(=O)(=O)Cc2ccc(Cl)cc2Cl)o1,0,106,?,0,0,0,129
Cc1cccc(/C=N\N=C\c2cccc(C)c2)c1,0,-,0,0,0,0,-
Cc1ccc(NN2C(=O)C=C(c3ccc(Cl)cc3)C2=O)cc1,0,108,0,0,0,0,140
Cn1c(=O)[nH]c(=O)c2c1nc1n2CC(O)CN1c1ccccc1 (centres undefined),0,-,0,0,0,0,-
O=C(Nc1cccc(F)c1)N(Cc1ccc(Cl)cc1)CC(O)C(F)(F)F (centres undefined),0,109,0,0,0,0,104
Cc1nnc(NC(=O)c2cccc(S(=O)(=O)N3CCCC3)c2)s1,0,-,0,0,0,0,-
Clc1cccc(CSc2nnc(-c3cccnc3)n2Cc2ccco2)c1,0,0,0,0,0,0,-
COc1ccc(-c2[nH]ncc2/C=C(/C#N)C(=O)NC2CCCCC2)cc1,0,0,0,0,0,0,-
CCCCCOC(=O)Nc1ccc(S(=O)(=O)Nc2cccc([N+](=O)[O-])c2)cc1,0,109,0,28,0,0,0
C/C(CCc1oc2ccc(Br)cc2c1-c1ccc(C)o1)=N/O,0,97.3,0,0,0,0,0
Cn1c(SCC(=O)N/N=C/c2ccc([N+](=O)[O-])s2)nnc1-c1ccccc1,57.8,104.8,0,0,0,?,0
COc1ccc(/C(=N/O)C(C)(C)NO)cc1,0,99,0,0,0,0,0
Nc1c(N(C(=O)Nc2ccc(Cl)c(Cl)c2)C2CCCC2)c(=O)[nH]c(=O)n1Cc1ccccc1,0,103,0,0,0,0,115
O=C(CCCN1C(=O)/C(=C\c2ccccc2)SC1=S)Nc1ccc(O)cc1,0,98,0,0,0,0,0
Cc1cccc(S(=O)(=O)Nc2ccc(-n3c(C)nc4ccccc4c3=O)cc2)c1,0,-,0,0,0,-,-
Cc1ccsc1/C=N/Nc1ccc(C(=O)O)cc1,0,-,0,0,0,0,-
CCOC(=O)c1c(C)oc2c1c(C(c1cccnc1)N1CCOCC1)c(O)c1ccccc12 (centres undefined),0,107,83,0,0,0,0
CC(C)(C)OC(=O)C(C)(C)Sc1nnc(N)s1,0,0,0,0,0,0,-
O=C(N/N=C/c1cccc(Cl)c1)c1c(O)c2c([nH]c1=O)CCCC2,0,98.0,0,0,0,0,0
COc1cc(/C=N/n2c(COc3ccccc3)n[nH]c2=S)cc(Br)c1O,0,-,0,0,0,0,-
CC(C)(C)c1ccc(C(=O)NNC(=O)c2cccc(Br)c2)cc1,0,102,0,0,0,0,94
O=C(c1ccc2c(c1)OCO2)N1CCN(c2ccc(C(F)(F)F)cn2)CC1,0,0,0,0,0,0,-

# Assay outcomes as filed in PubChem BioAssay.
